# Measurements reported in ChEMBL document CHEMBL1132270, “Synthesis and structure-activity relationships of a new model of arylpiperazines. 4. 1-[omega-(4-Arylpiperazin-1-yl)alkyl]-3-(diphenylmethylene) - 2, 5-pyrrolidinediones and -3-(9H-fluoren-9-ylidene)-2, 5-pyrrolidinediones: study of the steric requirements of the terminal amide fragment on 5-HT1A …” (J Med Chem, 1999).
# How the values were obtained:
# [1] = biological target: T1, 5-hydroxytryptamine receptor 1A (Rattus norvegicus, UniProt P19327); assay: Binding affinity at 5-hydroxytryptamine 1A (5-HT1A) receptor in rat cerebral cortex using [3H]8-OH-DPAT as radioligand; format: tissue-based
# T1 sequence (P19327 whole entry): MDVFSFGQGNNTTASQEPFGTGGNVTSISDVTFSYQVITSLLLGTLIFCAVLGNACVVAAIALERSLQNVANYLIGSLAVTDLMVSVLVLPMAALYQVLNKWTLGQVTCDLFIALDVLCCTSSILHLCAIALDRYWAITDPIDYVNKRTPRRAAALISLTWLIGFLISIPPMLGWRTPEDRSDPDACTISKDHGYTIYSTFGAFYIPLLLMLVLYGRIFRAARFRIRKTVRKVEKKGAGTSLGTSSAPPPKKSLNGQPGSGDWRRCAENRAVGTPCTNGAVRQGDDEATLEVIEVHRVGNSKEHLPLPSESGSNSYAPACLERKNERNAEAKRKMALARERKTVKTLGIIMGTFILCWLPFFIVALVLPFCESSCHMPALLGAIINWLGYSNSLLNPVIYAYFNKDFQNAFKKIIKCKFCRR
# D(2) dopamine receptor = D(2) dopamine receptor (Rattus norvegicus, UniProt P61169); assay: In vitro binding affinity towards Dopamine receptor D2 of rat striatal membranes using [3H]- raclopride
# D(2) dopamine receptor, sequence (P61169 whole entry): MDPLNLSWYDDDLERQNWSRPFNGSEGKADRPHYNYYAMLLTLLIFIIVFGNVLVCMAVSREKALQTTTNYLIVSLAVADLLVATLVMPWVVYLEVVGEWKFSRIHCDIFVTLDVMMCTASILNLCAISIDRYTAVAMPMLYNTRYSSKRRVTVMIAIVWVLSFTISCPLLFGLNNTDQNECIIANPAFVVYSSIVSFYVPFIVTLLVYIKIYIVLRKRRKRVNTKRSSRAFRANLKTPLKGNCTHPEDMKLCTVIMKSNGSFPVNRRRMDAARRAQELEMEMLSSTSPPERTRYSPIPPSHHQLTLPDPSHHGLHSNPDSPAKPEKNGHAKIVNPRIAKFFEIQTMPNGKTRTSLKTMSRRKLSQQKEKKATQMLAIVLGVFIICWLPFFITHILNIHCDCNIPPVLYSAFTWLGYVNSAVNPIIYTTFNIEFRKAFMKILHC
# Procedure, shortened: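 Male Sprague–Dawley rat (180–200 g) striatal membranes (125–150 μg protein) incubated 60 min at 25 °C with 0.8 nM [3H]raclopride in 50 mM Tris-HCl pH 7.4 with 120 mM NaCl, 5 mM KCl, 2 mM CaCl2, 1 mM MgCl2, 0.1% ascorbic acid. Nonspecific: 1 μM (+)-butaclamol. Filtration, scintillation counting; IC50 fitted, Ki by Cheng–Prusoff; mean ± SEM of 2–4 triplicate experiments.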
# [2] = biological target: T2, Adrenergic receptor alpha-1 (Rattus norvegicus, UniProt P15823+P23944+P43140); assay: In vitro binding affinity was evaluated on alpha-1 adrenergic receptor from rat cerebral cortex by using [3H]prazosin as radioligand; format: tissue-based
# T2 sequence (P15823 whole entry): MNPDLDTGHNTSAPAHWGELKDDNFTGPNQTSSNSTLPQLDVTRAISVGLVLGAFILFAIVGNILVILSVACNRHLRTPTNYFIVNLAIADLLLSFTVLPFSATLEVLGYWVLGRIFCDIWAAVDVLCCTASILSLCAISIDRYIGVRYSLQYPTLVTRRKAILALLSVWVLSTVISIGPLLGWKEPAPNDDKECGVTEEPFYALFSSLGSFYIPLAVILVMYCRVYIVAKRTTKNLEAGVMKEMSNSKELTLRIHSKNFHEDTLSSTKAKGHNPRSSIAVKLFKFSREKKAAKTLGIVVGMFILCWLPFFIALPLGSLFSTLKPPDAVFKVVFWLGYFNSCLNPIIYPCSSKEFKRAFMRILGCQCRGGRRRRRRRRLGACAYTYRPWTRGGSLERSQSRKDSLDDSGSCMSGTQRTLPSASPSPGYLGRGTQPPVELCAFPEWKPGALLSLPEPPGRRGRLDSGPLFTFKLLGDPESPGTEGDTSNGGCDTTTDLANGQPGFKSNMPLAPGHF
# T2 sequence (P23944 whole entry): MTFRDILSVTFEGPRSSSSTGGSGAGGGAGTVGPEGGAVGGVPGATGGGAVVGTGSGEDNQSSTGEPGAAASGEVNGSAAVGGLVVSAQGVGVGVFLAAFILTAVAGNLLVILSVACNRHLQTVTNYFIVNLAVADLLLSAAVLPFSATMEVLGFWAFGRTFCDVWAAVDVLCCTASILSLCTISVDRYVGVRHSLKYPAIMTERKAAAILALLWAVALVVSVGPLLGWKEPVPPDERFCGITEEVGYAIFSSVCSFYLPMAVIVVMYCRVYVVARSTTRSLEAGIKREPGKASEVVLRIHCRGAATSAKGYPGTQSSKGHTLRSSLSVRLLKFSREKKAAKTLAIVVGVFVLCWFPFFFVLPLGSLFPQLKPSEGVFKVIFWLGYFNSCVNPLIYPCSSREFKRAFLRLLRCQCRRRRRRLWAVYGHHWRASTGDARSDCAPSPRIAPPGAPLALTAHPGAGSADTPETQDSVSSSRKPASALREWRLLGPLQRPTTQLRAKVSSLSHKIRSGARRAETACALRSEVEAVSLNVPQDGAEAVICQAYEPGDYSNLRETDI
# T2 sequence (P43140 whole entry): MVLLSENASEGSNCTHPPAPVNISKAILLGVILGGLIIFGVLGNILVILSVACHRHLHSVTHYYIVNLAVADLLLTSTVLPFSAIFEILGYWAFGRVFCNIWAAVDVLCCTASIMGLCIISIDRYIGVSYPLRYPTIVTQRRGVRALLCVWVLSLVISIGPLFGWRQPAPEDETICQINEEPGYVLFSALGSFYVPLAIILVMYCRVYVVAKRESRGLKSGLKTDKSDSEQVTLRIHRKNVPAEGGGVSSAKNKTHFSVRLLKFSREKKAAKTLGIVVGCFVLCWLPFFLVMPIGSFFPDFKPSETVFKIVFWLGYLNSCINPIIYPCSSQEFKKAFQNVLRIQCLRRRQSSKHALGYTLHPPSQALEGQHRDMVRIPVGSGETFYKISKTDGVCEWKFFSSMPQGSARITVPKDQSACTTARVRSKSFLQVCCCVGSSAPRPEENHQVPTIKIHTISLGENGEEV
# Procedure, shortened: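 Nonspecific: 10 μM phentolamine. Filter-bound radioactivity by scintillation; IC50 from competition curves, Ki by Cheng–Prusoff; mean ± SEM of 2–4 triplicate experiments.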
Structure (SMILES),Ki [1] [nM],Ki (D(2) dopamine receptor) [nM],Ki [2] [nM]
O=C1CC(=C2c3ccccc3-c3ccccc32)C(=O)N1CCCCN1CCN(c2cccc(C(F)(F)F)c2)CC1,> 1000,> 1000,> 10000
COc1ccccc1N1CCN(C/C=C\CN2C(=O)CC(=C(c3ccccc3)c3ccccc3)C2=O)CC1,237,–,–
O=C1CC(=C2c3ccccc3-c3ccccc32)C(=O)N1CCN1CCN(c2ccc(F)cc2)CC1,> 10000,> 10000,56
O=C1CC(=C2c3ccccc3-c3ccccc32)C(=O)N1CCCN1CCN(c2cccc(C(F)(F)F)c2)CC1,> 1000,> 10000,> 10000
COc1ccccc1N1CCN(CN2C(=O)CC(=C3c4ccccc4-c4ccccc43)C2=O)CC1,61,> 10000,> 1000
O=C1CC(=C2c3ccccc3-c3ccccc32)C(=O)N1CN1CCN(c2ccc(F)cc2)CC1,> 1000,> 10000,> 1000
O=C1CC(=C2c3ccccc3-c3ccccc32)C(=O)N1CCCN1CCN(c2ccc(F)cc2)CC1,> 10000,> 10000,61
O=C1CC(=C2c3ccccc3-c3ccccc32)C(=O)N1CCCN1CCN(c2ccccc2)CC1,> 1000,> 1000,646
O=C1CC(=C2c3ccccc3-c3ccccc32)C(=O)N1CCCN1CCN(c2cccc(Cl)c2)CC1,> 1000,> 10000,> 10000
O=C1CC(=C2c3ccccc3-c3ccccc32)C(=O)N1CCN1CCN(c2cccc(C(F)(F)F)c2)CC1,> 10000,> 10000,> 10000
COc1ccccc1N1CCN(CCCN2C(=O)CC(=C3c4ccccc4-c4ccccc43)C2=O)CC1,37,> 1000,161
O=C1CC(=C2c3ccccc3-c3ccccc32)C(=O)N1CCCCN1CCN(c2ccc(F)cc2)CC1,> 10000,> 10000,266

# Further lines, results first:
Ki [1] [nM],Ki (D(2) dopamine receptor) [nM],Ki [2] [nM],Structure (SMILES)
114,> 10000,791,O=C1CC(=C2c3ccccc3-c3ccccc32)C(=O)N1CN1CCN(c2cccc(C(F)(F)F)c2)CC1
6.6,–,–,COc1ccccc1N1CCN(CC#CCN2C(=O)CC(=C(c3ccccc3)c3ccccc3)C2=O)CC1
15,–,–,O=C1CC(=C(c2ccccc2)c2ccccc2)C(=O)N1CCCCN1CCN(c2cccc(C(F)(F)F)c2)CC1
9,> 10000,10,COc1ccccc1N1CCN(CCCCN2C(=O)CC(=C3c4ccccc4-c4ccccc43)C2=O)CC1
14,397,60,O=C1CC(=C2c3ccccc3-c3ccccc32)C(=O)N1CCCCN1CCN(c2ccccc2)CC1
201,> 10000,> 1000,O=C1CC(=C2c3ccccc3-c3ccccc32)C(=O)N1CN1CCN(c2ccccc2)CC1
–,–,51,O=C1CC(=C(c2ccccc2)c2ccccc2)C(=O)N1CCCCN1CCN(c2ccc(F)cc2)CC1
72,> 1000,249,O=C1CC(=C2c3ccccc3-c3ccccc32)C(=O)N1CCCCN1CCN(c2cccc(Cl)c2)CC1
> 10000,> 10000,> 10000,O=C1CC(=C2c3ccccc3-c3ccccc32)C(=O)N1CCN1CCN(c2cccc(Cl)c2)CC1
> 10000,> 10000,196,O=C1CC(=C2c3ccccc3-c3ccccc32)C(=O)N1CCN1CCN(c2ccccc2)CC1
42,> 10000,316,O=C1CC(=C2c3ccccc3-c3ccccc32)C(=O)N1CN1CCN(c2cccc(Cl)c2)CC1
> 10000,> 10000,57,COc1ccccc1N1CCN(CCN2C(=O)CC(=C3c4ccccc4-c4ccccc43)C2=O)CC1
27,–,–,COc1ccccc1N1CCN(C/C=C/CN2C(=O)CC(=C(c3ccccc3)c3ccccc3)C2=O)CC1
